Data from ChEMBL document CHEMBL1147746, “Structure-activity relationship studies of novel benzophenones leading to the discovery of a potent, next generation HIV nonnucleoside reverse transcriptase inhibitor” (J Med Chem, 2006).

Assays:
Type in all cases: functional, organism-based
[1] = tested on: Human immunodeficiency virus 1; assay: Antiviral activity against HIV1 V106A mutant using HeLa MAGI assay; conditions: Human immunodeficiency virus 1, V106A
How it was run: (§1)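 HeLa CD4-LTR-β-gal cells infected with isogenic recombinant HIV-1 built on the HxB2 backbone and carrying the RT mutation (K103N, V106A or Y181C). Infection was read by a chemiluminescent β-galactosidase signal 3 days after infection. The IC50 is the concentration giving 50% inhibition of the signal relative to untreated controls. Cytotoxicity was run in parallel by CellTiter96; highest concentration mostly 0.5 µM.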

[2] = tested on: Human immunodeficiency virus 1; assay: Antiviral activity against HIV1 Y181C mutant using HeLa MAGI assay; conditions: Human immunodeficiency virus 1, Y181C; how it was run: as §1
[3] = tested on: Human immunodeficiency virus 1; assay: Antiviral activity against HIV1 K103N mutant using HeLa MAGI assay; conditions: Human immunodeficiency virus 1, K103N; how it was run: as §1
[4] = tested on: Human immunodeficiency virus 1; assay: Antiviral activity against HIV1 HxB2 using HeLa MAGI assay; conditions: Human immunodeficiency virus 1, HxB2
How it was run: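 HeLa CD4-LTR-β-gal cells infected with HxB2 (from molecular clone pHxB2-D) or isogenic RT mutants; HIV-LTR-driven β-galactosidase quantified with chemiluminescent substrate 3 days post-infection. IC50 is the concentration inhibiting 50% of signal relative to untreated controls. Cytotoxicity measured in parallel by CellTiter96.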

[5] = tested on: Human immunodeficiency virus 1; assay: Antiviral activity against HIV1 3B in MT4 cells; conditions: Human immunodeficiency virus 1, 3B
How it was run: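 MT4 T-cell line infected with HIV-1 IIIB (from H9/HTLV-IIIB supernatants) at 100× the inoculum giving 50% growth reduction; incubated 5 days with a range of compound concentrations. Virus cytopathic effect read by MTS staining; IC50 taken as mean of one triplicate experiment. Cytotoxicity measured in parallel on uninfected cells.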

SMILES | IC50 [1] [nM] | IC50 [2] [nM] | IC50 [3] [nM] | IC50 [4] [nM] | IC50 [5] [nM]
Cc1cc(C#N)cc(C(=O)c2cc(Cl)ccc2OCC(=O)Nc2ccc(S(N)(=O)=O)cc2C)c1 | 1.4 | 1.9 | 0.9 |  | 
Cc1cc(S(N)(=O)=O)ncc1NC(=O)COc1ccc(Cl)cc1C(=O)c1cc(Cl)cc(C#N)c1 | 10 | 2 | 5 |  | 
Cc1cc(S(N)(=O)=O)ccc1NC(=O)COc1ccc(Cl)cc1C(=O)c1cccc(C#N)c1 | 30 | 1.5 | 1.5 |  | 
Cc1cc(S(N)(=O)=O)ccc1NC(=O)COc1ccc(Cl)cc1C(=O)c1cc(C#N)cc(C(F)(F)F)c1 | 5.6 | 2 | 1.1 |  | 
Cc1cc(S(=O)(=O)N(C)C)ccc1NC(=O)COc1ccc(Cl)cc1C(=O)c1cc(F)cc(C(F)(F)F)c1 |  |  | 6 | 8 | 10
CNS(=O)(=O)c1ccc(NC(=O)COc2ccc(Cl)cc2C(=O)c2cc(F)cc(C(F)(F)F)c2)c(C)c1 |  |  | 2 | 3 | 8
Cc1cc(S(N)(=O)=O)ccc1NC(=O)COc1ccc(Cl)cc1C(=O)c1cc(N)cc(C#N)c1 | 18 | 450 | 140 |  | 
Cc1cc(NCCCN2CCCC2)ccc1NC(=O)COc1ccc(Cl)cc1C(=O)c1cc(F)cc(F)c1 |  |  | 109 |  | 18
Cc1ccccc1NC(=O)COc1ccc(Cl)cc1C(=O)c1cc(F)cc(F)c1 |  | 25 | 38 | 8 | 25
Cc1cc(Cl)cc(C(=O)c2cc(Cl)ccc2OCC(=O)Nc2ccc(S(N)(=O)=O)cc2C)c1 | 9.4 | 3.3 | 3.6 |  | 
CCN(CC)CCCNc1ccc(NC(=O)COc2ccc(Cl)cc2C(=O)c2cc(F)cc(F)c2)c(C)c1 |  |  | 96 |  | 41
COc1ccc(NC(=O)COc2ccc(Cl)cc2C(=O)c2cc(F)cc(F)c2)cn1 |  |  | 72 |  | 
Cc1cc(C)cc(C(=O)c2cc(Cl)ccc2OCC(=O)Nc2ccc(S(N)(=O)=O)cc2C)c1 | 4.2 | 3 | 3.3 |  | 
Cc1cc(NC(=O)CCN2CCOCC2)ccc1NC(=O)COc1ccc(Cl)cc1C(=O)c1cc(F)cc(F)c1 |  |  | 9 |  | 5
Cc1cc(C#N)cc(C(=O)c2cc(Cl)ccc2OCC(=O)Nc2cnc(S(N)(=O)=O)cc2C)c1 | 2 | 4 | 7 |  | 
Cc1nc(S(N)(=O)=O)ccc1NC(=O)COc1ccc(Cl)cc1C(=O)c1cc(Cl)cc(C#N)c1 | 7 | 3 | 3 |  | 
Cc1cc(OCCCS(N)(=O)=O)ccc1NC(=O)COc1ccc(Cl)cc1C(=O)c1cc(F)cc(C(F)(F)F)c1 |  | 6 | 4 | 3 | 7

SMILES | IC50 [1] [nM] | IC50 [2] [nM] | IC50 [3] [nM] | IC50 [4] [nM] | IC50 [5] [nM]
Cc1cc(C#N)cc(C(=O)c2cc(Cl)ccc2OCC(=O)Nc2ncc(S(N)(=O)=O)cc2C)c1 |  |  | 93 |  | 
Cc1cc(OCCCNC(N)=O)ccc1NC(=O)COc1ccc(Cl)cc1C(=O)c1cc(F)cc(C(F)(F)F)c1 |  | 10 | 4 | 4 | 6
Cc1cc(S(N)(=O)=O)ccc1NC(=O)COc1ccc(Cl)cc1C(=O)c1cc(Cl)cc(Br)c1 | 13 | 6.9 | 6.1 |  | 
Cc1cc(S(N)(=O)=O)ccc1NC(=O)COc1ccc(Cl)cc1C(=O)c1cc(Cl)cc(C#N)c1 | 3.4 | 0.7 | 1 |  | 
Cc1cc(NCCCn2ccnc2)ccc1NC(=O)COc1ccc(Cl)cc1C(=O)c1cc(F)cc(F)c1 |  |  | 158 |  | 37
Cc1cc(S(N)(=O)=O)ccc1NC(=O)COc1ccc(Cl)cc1C(=O)c1cc(F)cc(C(F)(F)F)c1 | 10.5 | 2.9 | 2 | 1.4 | 1
Cc1cc(N2CC[S+]([O-])CC2)ccc1NC(=O)COc1ccc(Cl)cc1C(=O)c1ccccc1 | 1400 | 150 | 100 |  | 
Cc1cc(N2CC[S+]([O-])CC2)ccc1NC(=O)COc1ccc(Cl)cc1C(=O)c1ccc(C#N)cc1 | 1400 | 355 | 44 |  | 
Cc1cc(S(N)(=O)=O)ccc1NC(=O)COc1ccc(Cl)cc1C(=O)c1cc(Br)cc(C(F)(F)F)c1 | 18 | 290 | 93 |  | 
O=C(COc1ccc(Cl)cc1C(=O)c1cc(F)cc(F)c1)Nc1ccc(Cl)nc1 |  |  | 67 |  | 
Cc1cc(N2CC[S+]([O-])CC2)ccc1NC(=O)COc1ccc(Cl)cc1C(=O)c1ccccc1C#N | 2000 | 700 | 155 |  | 
Cc1cc(C#N)cc(C(=O)c2cc(Cl)ccc2OCC(=O)Nc2ccc(S(N)(=O)=O)nc2C)c1 | 3 | 4 | 6 |  | 
COc1cc(OC)cc(C(=O)c2cc(Cl)ccc2OCC(=O)Nc2ccc(S(N)(=O)=O)cc2C)c1 | 500 | 13 | 370 |  | 
Cc1cc(N2CC[S+]([O-])CC2)ccc1NC(=O)COc1ccc(Cl)cc1C(=O)c1cccc(C#N)c1 |  | 6 | 5 |  | 
O=C1Nc2ccc(Cl)cc2C(C#CC2CC2)(C(F)(F)F)O1 (single isomer, unassigned) [EFAVIRENZ] | 1.8 | 1.6 | 25 |  | 
Cc1ccnc2c1NC(=O)c1cccnc1N2C1CC1 [NEVIRAPINE] | 8200 | 10300 | 5800 |  | 
